# In article PMC6023675 (Journal of molecular biology, 2018):
# Experiments:
# [1] = tested on: cell-free translation of firefly luciferase in E. coli S30 cell extract; format: biochemical; details: 30 μM inhibitor
# How it was run: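 In vitro transcribed firefly luciferase mRNA (100 ng) was translated in E. coli S30 extract at 37°C for 30 min with test compound at 30 μM final. Luciferase activity was read with Steady-Glo substrate. Reactions were run in triplicate; error bars are confidence interval (α = 0.05).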
# [2] = tested on: E. coli 70S ribosomes; experiment: Competition binding assay with BODIPY-labeled erythromycin; details: ratio of KDapp versus CLM; listed as L-histidyl analogue
# How it was run: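 E. coli 70S ribosomes (25 nM) preincubated with BODIPY-erythromycin (4 nM) for 30 min at 25°C in 20 mM HEPES-KOH pH 7.5, 50 mM NH₄Cl, 10 mM Mg acetate, 0.05% Tween-20. Test compound was added at 0.1 μM to 1 mM, then incubated 2 h to equilibrium. Fluorescence polarization was read to give apparent KD by competition.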
# [3] = tested on: ribosome translating synthetic ORF […]; experiment: Primer extension inhibition; format: biochemical; details: 100 μM antibiotic, with or without mupirocin 50 μM, ORF MFKAFKNIIRTRTL
structure (smiles),measurement,setting,value
"O=C(N[C@H](CO)[C@H](O)c1ccc([N+](=O)[O-])cc1)C(Cl)Cl [CLM, chloramphenicol]",Inhibition of firefly luciferase synthesis (in words),[1],near-complete inhibition
N[C@@H](Cc1c[nH]cn1)C(=O)N[C@H](CO)[C@H](O)c1ccc([N+](=O)[O-])cc1 [His-CAM (1)],Affinity for the ribosome relative to CLM (fold higher),[2],10 fold
"C=C[C@]1(C)C[C@@H](OC(=O)CS[C@@H]2C[C@H]3CC[C@@H](C2)N3C)[C@]2(C)[C@H](C)CC[C@]3(CCC(=O)[C@H]32)[C@@H](C)[C@@H]1O [retapamulin (RET), retapamulin]",Site of antibiotic-induced translation arrest (toe-printing),[3],arrests the ribosome at the start codon
